# Measurements taken from the EternaBench riboswitch data.
# Key:
# MS2 coat protein [1] = assay: apparent Kd, MS2 coat protein; higher = weaker binding; RNA-MaP array; theophylline 2 mM where present
# Method in brief: (§1)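 Designs on Illumina sequencing-chip clusters, transcribed by stalled E. coli RNA polymerase, were exposed to SNAP-549-labelled MS2 coat protein in doubling steps from 0.7 or 1.5 nM up to 3 µM, without and then with constant ligand. The buffer held 100 mM Tris-HCl pH 7.5, 80 mM KCl, 4 mM MgCl2, BSA, DTT, yeast tRNA and Tween-20. Apparent Kd values are medians of filtered per-cluster binding-curve fits to green signal normalised to red-channel RNA signal and control-cluster median Fmax.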
# MS2 coat protein [2] = assay: apparent Kd, MS2 coat protein; higher = weaker binding; RNA-MaP array; tryptophan 2.4 mM where present
# Method in brief: as §1
# [3] = designed as: OFF switch for theophylline, no ligand
# [4] = ligand present: theophylline, designed as: OFF switch for theophylline
# [5] = designed as: ON switch for theophylline, no ligand
# [6] = ligand present: theophylline, designed as: ON switch for theophylline
# [7] = designed as: OFF switch for tryptophan, no ligand
# [8] = ligand present: tryptophan, designed as: OFF switch for tryptophan
# [9] = designed as: ON switch for tryptophan, no ligand
# [10] = ligand present: tryptophan, designed as: ON switch for tryptophan
sequence,measurement,setting,value
GAAUAUUACAUGAGGAUCACCCAUGUAGAUACCAGCCUUGAUUGUGGCCCUUGGCAGCUACGCCGUGAAUGCCUCAGUUGCUUAC,apparent Kd,MS2 coat protein [1]; [3],90.7 nM
same,apparent Kd,MS2 coat protein [1]; [4],31.5 nM
AGUAAUCUAUCAGAUACCAGACCCUCUUUAACAUGAGGAUCACCCAUGUCUAUGUUCUACGUCCCUUGGCAGCUGUAAAUGAUAA,apparent Kd,MS2 coat protein [1]; [5],45.9 nM
same,apparent Kd,MS2 coat protein [1]; [6],20.9 nM
UGUAUGUGAUUUGAUACCAGACCAACUGGUAAUACAUGAGGAUCACCCAUGUAGAUUUGGGUCCCUUGGCAGCAAAUCGCAUACU,apparent Kd,MS2 coat protein [1]; [5],48 nM
same,apparent Kd,MS2 coat protein [1]; [6],11.7 nM
CAUACUUUAGUAUGUAAUGUGGACAGUGAUACCAGAUACGAAAGUAUCCCUUGGCAGCACAACAUGAGGAUCACCCAUGUAUUUU,apparent Kd,MS2 coat protein [1]; [5],19.4 nM
AACAUGGGAUUAAAAUAAAUAAUAACUGAUACCAGACUAUAUAAUGUCCCUUGGCAGCAGAUACAUGAGGAUCACCCAUGUAUUA,apparent Kd,MS2 coat protein [1]; [3],12.9 nM
same,apparent Kd,MS2 coat protein [1]; [4],23.8 nM
AUAUCAUAGAGUGAUACCAGACUACAUGAGGAUCACCCAUGUGACAUUUAAAUAUCAUUUGUCCCUUGGCAGCACAUUAAGUACA,apparent Kd,MS2 coat protein [1]; [3],67.3 nM
same,apparent Kd,MS2 coat protein [1]; [4],65.4 nM
UUAUUUAUAAUGGAUACCAGUUUAAUGGCCGCAAAUCCUGACAUGAGGAUCACCCAUGUAAGCCCUUGGCAGCUGUUAUGGGUUU,apparent Kd,MS2 coat protein [1]; [3],34.8 nM
same,apparent Kd,MS2 coat protein [1]; [4],41.3 nM
UGAUCCUACAGAGAUACCAGUGCCACUAAAUAACUAAACACAUGAGGAUCACCCAUGUAACACCCUUGGCAGCUCAACUAAAGGG,apparent Kd,MS2 coat protein [1]; [5],27.4 nM
same,apparent Kd,MS2 coat protein [1]; [6],19.2 nM
UAUAUAUAUAUGGAUACCAGCAGAGAAAACGUUUAUCCUAACAUGAGGAUCACCCAUGUAUGCCCUUGGCAGCUGUAUAUAUAUA,apparent Kd,MS2 coat protein [1]; [3],24.9 nM
same,apparent Kd,MS2 coat protein [1]; [4],32.4 nM
AUAAAUAUAACCGAUACCAGCCUUAUACAUGAGGAUCACCCAUGUUAUGCUUCCUUUCUUGGCCCUUGGCAGCGGAAAUGGGUAA,apparent Kd,MS2 coat protein [1]; [5],57.9 nM
same,apparent Kd,MS2 coat protein [1]; [6],26.4 nM
GGCCGAUGGUGCGAUACCAGCUUGAGUGUACUGGCCAGGUACAUGAGGAUCACCCAUGUAAGCCCUUGGCAGCGCGUCAGAGGCC,apparent Kd,MS2 coat protein [1]; [4],35.8 nM
AGGAAACAACAUGAGGAUCACCCAUGUGAUACCAGUCAAAUAAAAGACCCUUGGCAGCACACAUGACAUGAGGAUCACCCAUGUA,apparent Kd,MS2 coat protein [1]; [5],31.9 nM
same,apparent Kd,MS2 coat protein [1]; [6],77 nM
AACUAAUCACAUGAGGAUCACCCAUGUGAUACCAGCUAAUCCCAAAGCCCUUGGCAGCACCUUUGGGUCCCGGUGUGUUUGAACA,apparent Kd,MS2 coat protein [1]; [3],9.6 nM
same,apparent Kd,MS2 coat protein [1]; [4],21.9 nM
CGUGGUGGGACGGAUACCAGCCACCGCGGCAACGCAACAUGAGGAUCACCCAUGUUGGGUGGCCCUUGGCAGCUGUCCUGCGGCG,apparent Kd,MS2 coat protein [1]; [5],11.5 nM
same,apparent Kd,MS2 coat protein [1]; [6],13.4 nM
UGACAUUGCUCAGAUACCAGACAUGAGGAUCACCCAUGUGCCAAAACGUACUAAAUAAAUGUCCCUUGGCAGCUGAGCAAUGUCU,apparent Kd,MS2 coat protein [1]; [3],12.6 nM
same,apparent Kd,MS2 coat protein [1]; [4],126 nM
ACAUGAGGAUCACCCAUGUAGUGGCACGAUACCAGCUGAUCCCGUGGCCCUUGGCAGCGUCCGGUGUGGUCUGCCGGGAUGGAGC,apparent Kd,MS2 coat protein [1]; [5],23.7 nM
same,apparent Kd,MS2 coat protein [1]; [6],28.4 nM
AGCCCUGUGCUAGAUACCAGCUACAUGAGGAUCACCCAUGUGCGUCAAGACUGACUGUGUAGCCCUUGGCAGCUACUCGCAUGUA,apparent Kd,MS2 coat protein [1]; [3],12.6 nM
same,apparent Kd,MS2 coat protein [1]; [4],23 nM
AGCGACAUGCGUGAUACCAGCUACAUGAGGAUCACCCAUGUACGUCAGAAAUGACUGUGUAGCCCUUGGCAGCAUAGUGCAUGUC,apparent Kd,MS2 coat protein [1]; [3],32.6 nM
same,apparent Kd,MS2 coat protein [1]; [4],60.7 nM
AGCGCAGGUCCUGAUACCAGAGACAUGAGGAUCACCCAUGUCCGAUGGUCCUGCCUCAGGCUCCCUUGGCAGCAGGGCUUGUGCU,apparent Kd,MS2 coat protein [1]; [3],10.3 nM
same,apparent Kd,MS2 coat protein [1]; [4],20.4 nM
ACAUGAGGAUCACCCAUGUGCAGAACGGAUACCAGCGUCCUGGUACGCCCUUGGCAGCCGGACAUGAGGAUCACCCAUGUGUGGA,apparent Kd,MS2 coat protein [1]; [3],93.1 nM
same,apparent Kd,MS2 coat protein [1]; [4],406 nM
ACAACAUGAGGCGAUACCAGAGGCAACAUGAGGAUCACCCAUGUUCACCCAUGUGAUCACCUCCCUUGGCAGCGCACAUGAGGAU,apparent Kd,MS2 coat protein [1]; [5],12.4 nM
same,apparent Kd,MS2 coat protein [1]; [6],30 nM
UUUGAUAGGACAGAUACCAGCGUGUUGUUGAACAUGAGGAUCACCCAUGUAGUGAUCAAGCGCCCUUGGCAGCUGGUUUGUUAGG,apparent Kd,MS2 coat protein [1]; [5],236 nM
same,apparent Kd,MS2 coat protein [1]; [6],81.7 nM
ACGAACGAUAGCGAUACCAGACGUACAUGAGGAUCACCCAUGUUUUGGGUAAGGUUAAUAGUCCCUUGGCAGCGCUUUAAGUUCG,apparent Kd,MS2 coat protein [1]; [3],59.6 nM
same,apparent Kd,MS2 coat protein [1]; [4],469 nM
UUAUGAUGUUCCGAUACCAGCCAUGUGGUUCUAACUUAACAUGAGGAUCACCCAUGUACCGGCCCUUGGCAGCGGAUGUGGAUUA,apparent Kd,MS2 coat protein [1]; [5],11.2 nM
same,apparent Kd,MS2 coat protein [1]; [6],17 nM
UCGCAUUGCUGCGAUACCAGACAUGAGGAUCACCCAUGUACCAAGAAAACGUACAUAAAUGUCCCUUGGCAGCGCAGCAAUGCGU,apparent Kd,MS2 coat protein [1]; [3],443 nM
same,apparent Kd,MS2 coat protein [1]; [4],1110 nM
AUAAUGGGUUUCGGACUAUCAUGGAAUGAUACCAGAUACUUAGAAAUCCCUUGGCAGCAUGAGGACAUGAGGAUCACCCAUGUAU,apparent Kd,MS2 coat protein [1]; [3],57.9 nM
same,apparent Kd,MS2 coat protein [1]; [4],61.5 nM
ACCCAUAAUUGGGCGGGUGGAUUGAGUGAUACCAGUCGUAUACAUGACCCUUGGCAGCACCGACAUGAGGAUCACCCAUGUGCCA,apparent Kd,MS2 coat protein [1]; [5],39.7 nM
same,apparent Kd,MS2 coat protein [1]; [6],99.8 nM
UCAUGAGGAUCACCCAUGUGGCGUCUUGAUACCAGACGAGAAGUAGUCCCUUGGCAGCAAAUACAUGAGGAUCACCCAUGUAGGA,apparent Kd,MS2 coat protein [1]; [3],38.6 nM
same,apparent Kd,MS2 coat protein [1]; [4],63.7 nM
AGACAUGAGGAUCACCCAUGUAGUACGGAUACCAGAUCCAGAUGCGUCCCUUGGCAGCUGUGGUACAGCGUUACAUCGCUCGUAG,apparent Kd,MS2 coat protein [1]; [3],17.6 nM
same,apparent Kd,MS2 coat protein [1]; [4],17.6 nM
UGGUACAUGAGGAUCACCCAUGUGCCGGAUACCAGAGAGCCGGCUCUCCCUUGGCAGCUGGCGCGACAUGAGGAUCACCCAUGUG,apparent Kd,MS2 coat protein [1]; [3],25.2 nM
same,apparent Kd,MS2 coat protein [1]; [4],38.4 nM
UAUCUUGCGGGCGCCCGCAAGGUUGCGGAUACCAGCGAGAUAAAUCGCCCUUGGCAGCCGAACAUGAGGAUCACCCAUGUCGGAC,apparent Kd,MS2 coat protein [1]; [5],9.99 nM
same,apparent Kd,MS2 coat protein [1]; [6],12.7 nM
GCACCAGGUACGGAUACCAGCUGCCAGCGUUACAUGAGGAUCACCCAUGUGAUCUGAUAUAGCCCUUGGCAGCUGUACCUGGUGC,apparent Kd,MS2 coat protein [1]; [5],110 nM
same,apparent Kd,MS2 coat protein [1]; [6],865 nM
CGGUUUGUGAUGGAUACCAGCAGAGUGACUGUUUAUCCUGACAUGAGGAUCACCCAUGUGUGCCCUUGGCAGCUGUUGUGGGCUG,apparent Kd,MS2 coat protein [1]; [3],80.4 nM
same,apparent Kd,MS2 coat protein [1]; [4],80.8 nM
CUCUGAGUCCGAAAGGACUCAGAGGCGGAUACCAGCGAGGUCCAUCGCCCUUGGCAGCCGAACAUGAGGAUCACCCAUGUCGGUA,apparent Kd,MS2 coat protein [1]; [5],10.5 nM
same,apparent Kd,MS2 coat protein [1]; [6],14.5 nM
UGACAUUGCUCAGAUACCAGACAUGAGGAUCACCCAUGUACCAAGGUACCCGAAAGGAAUGUCCCUUGGCAGCUGAGCAAUGUCU,apparent Kd,MS2 coat protein [1]; [3],9.93 nM
same,apparent Kd,MS2 coat protein [1]; [4],21.6 nM
AAAUAAAUAACUGAUACCAGUGUACUGACAUGAGGAUCACCCAUGUUGGGUUUGGUUGUACACCCUUGGCAGCAGAAAUAUAAAA,apparent Kd,MS2 coat protein [1]; [3],15.9 nM
same,apparent Kd,MS2 coat protein [1]; [4],29.8 nM
AACCGAGGCUAUCCUCUAAGACUAUGUGAUACCAGAAUAAUUUUAUUCCCUUGGCAGCAUGACAUGAGGAUCACCCAUGUCUCUU,apparent Kd,MS2 coat protein [1]; [5],27.8 nM
same,apparent Kd,MS2 coat protein [1]; [6],32.3 nM
GAUGAACUAUAUGAUACCAGACAACAUGAGGAUCACCCAUGUGUAAGUCGUCCUCUGCCUGUCCCUUGGCAGCGUAUAGUUUAUC,apparent Kd,MS2 coat protein [1]; [3],47.6 nM
same,apparent Kd,MS2 coat protein [1]; [4],84 nM
CCGGCCAAUUAGAAAUUAAUUGGCCGGAAACGAGGACCGGUACGGCCGCCACUCGUGGCGGGAGAAACAUGAGGAUCACCCAUGU,apparent Kd,MS2 coat protein [2]; [7],40 nM
same,apparent Kd,MS2 coat protein [2]; [8],26 nM
ACGUUUUAGUCGGCCGCCACUGUUUUCAUGUUCAACAUGAGGAUCACCCAUGUACCUUUUUUUAUCAGGACCGGGACGUAAUAGA,apparent Kd,MS2 coat protein [2]; [9],68.5 nM
same,apparent Kd,MS2 coat protein [2]; [10],27.4 nM
GAUUUAACAAAAGUUAGAUCAGUGGGUGAACGAGGACCGGUACGGCCGCCACUCGGACAUGAGGAUCACCCAUGUCCAUGUGAAA,apparent Kd,MS2 coat protein [2]; [7],17.8 nM
same,apparent Kd,MS2 coat protein [2]; [8],43.1 nM
ACCGAAAGCUCACAUGAGGAUCACCCAUGUCGAGGACCGGUACGGCCGCCACUCGGCAAAUAUAAGGGUGGACGCGUCUCUGCGU,apparent Kd,MS2 coat protein [2]; [7],39 nM
same,apparent Kd,MS2 coat protein [2]; [8],79.8 nM
ACAUGAGGAUCACCCAUGUCAUGAGGUUCACGAGGACCGGUACGGCCGCCACUCGACAUGAGGGUCACCCAUGUGAGGAACACCC,apparent Kd,MS2 coat protein [2]; [9],305 nM
same,apparent Kd,MS2 coat protein [2]; [10],97 nM
CCAUCUACAUCGGCCGCCACUGAACCAAGGAGACAUGAGGAUCACCCAUGUAUGGGAAACCAUCAUAGGACCGGGAUGAUCUACC,apparent Kd,MS2 coat protein [2]; [9],113 nM
same,apparent Kd,MS2 coat protein [2]; [10],122 nM
CGUAUUGGAAACAGUACGAGUGAUCCGGUCCGAGGACCGGUACGGCCGCCACUCGAAAUUAAUAAACAUGAGGAUCACCCAUGUA,apparent Kd,MS2 coat protein [2]; [7],17.8 nM
same,apparent Kd,MS2 coat protein [2]; [8],26.8 nM
AACAUGAGGAUCACCCAUGUACCUUUCGAUCGAGGACCGGUACGGCCGCCACUCGAAAACAUGAGGAUCACCCAUGUUCAACAGG,apparent Kd,MS2 coat protein [2]; [9],145 nM
same,apparent Kd,MS2 coat protein [2]; [10],87.4 nM
